Measurements from ChEMBL document CHEMBL4673184, “Synthesis and biological evaluation of S-lipidated lipopeptides of a connexin 43 channel inhibitory peptide” (RSC Med Chem, 2020).
Activity calls are given as the source filed them. No cut-off for these calls is given here. Where a SMILES comes first, the peptide text is derived from it. The star is where a group is joined. Ethyl(2-stearoyloxy) = CCCCCCCCCCCCCCCCCC(=O)OCC*; Ethyl(2-palmitoyloxy) = CCCCCCCCCCCCCCCC(=O)OCC*; CH2CH2OBz(4-tBu) = CC(C)(C)c1ccc(C(=O)OCC*)cc1; Ethyl(2-decanoyloxy) = CCCCCCCCCC(=O)OCC*; Ethyl(2-butanoyloxy) = CCCC(=O)OCC*; Ethyl(2-OPiv) = CC(C)(C)C(=O)OCC*

Target: Gap junction alpha-1 protein (Homo sapiens) (UniProt P17302)
Experiment: Inhibition of Cx43 in hypoxic-acidic ion-shifted ringers solution-induced human cerebral microvascular endothelial cell model of ischaemic injury assessed as ATP release at 10 uM measured after 2 hrs by luciferin-luciferase based luminescence assay relative to control
Set-up: scale not given: the % may be the effect or the level left
Procedure, shortened: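 hCMVEC (passages 8-17) seeded at 2 x 10^6/well on collagen-I (1 µg/cm²) and grown 48 h to a confluent monolayer. Washed in NR, then exposed 2 h in HAIR (pH 6.6, N₂-bubbled, low Ca²⁺, K-gluconate/NMDG) containing peptide at 10 µM. Supernatant diluted 1:10 in firefly luciferase mix and read at 560 nm against an ATP standard (0-50 nM). Expressed as % of HAIR-only, mean of n=3.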

Gap junction alpha-1 protein (Homo sapiens), sequence (P17302 whole entry): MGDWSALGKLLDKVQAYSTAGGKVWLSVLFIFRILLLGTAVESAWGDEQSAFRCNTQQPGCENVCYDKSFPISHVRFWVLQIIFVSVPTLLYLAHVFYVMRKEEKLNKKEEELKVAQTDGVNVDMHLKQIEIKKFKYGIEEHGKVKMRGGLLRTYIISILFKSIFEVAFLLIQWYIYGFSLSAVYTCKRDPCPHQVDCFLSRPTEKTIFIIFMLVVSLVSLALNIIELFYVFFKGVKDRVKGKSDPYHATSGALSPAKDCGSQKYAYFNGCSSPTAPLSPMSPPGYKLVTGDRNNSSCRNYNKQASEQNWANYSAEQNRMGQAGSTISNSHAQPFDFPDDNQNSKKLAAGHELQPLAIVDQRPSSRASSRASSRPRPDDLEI

Structure (SMILES)	Activity
CCCCCCCCCC(=O)OCCSC[C@H](NC(=O)[C@H](CC(C)C)NC(=O)[C@H](Cc1ccccc1)NC(=O)[C@H](CS)NC(=O)[C@H](CC(=O)O)NC(=O)[C@@H](N)C(C)C)C(=O)N[C@@H](CCCNC(=N)N)C(=O)N1CCC[C@H]1C(=O)N[C@H](C(=O)N[C@@H](CCC(=O)O)C(=O)N[C@@H](CCCCN)C(=O)N[C@H](C(=O)O)[C@@H](C)O)[C@@H](C)O (H-VDCFLC(Ethyl(2-decanoyloxy))RPTEKT-OH)	inactive
CCCCCCCCCCCCCCCC(=O)OCCSC[C@H](NC(=O)[C@H](CC(C)C)NC(=O)[C@H](Cc1ccccc1)NC(=O)[C@H](CS)NC(=O)[C@H](CC(=O)O)NC(=O)[C@@H](N)C(C)C)C(=O)N[C@@H](CCCNC(=N)N)C(=O)N1CCC[C@H]1C(=O)N[C@H](C(=O)N[C@@H](CCC(=O)O)C(=O)N[C@@H](CCCCN)C(=O)N[C@H](C(=O)O)[C@@H](C)O)[C@@H](C)O (H-VDCFLC(Ethyl(2-palmitoyloxy))RPTEKT-OH)	inactive
CCCCCCCCCCCCCCCCCC(=O)OCCSC[C@H](NC(=O)[C@H](CC(C)C)NC(=O)[C@H](Cc1ccccc1)NC(=O)[C@H](CS)NC(=O)[C@H](CC(=O)O)NC(=O)[C@@H](N)C(C)C)C(=O)N[C@@H](CCCNC(=N)N)C(=O)N1CCC[C@H]1C(=O)N[C@H](C(=O)N[C@@H](CCC(=O)O)C(=O)N[C@@H](CCCCN)C(=O)N[C@H](C(=O)O)[C@@H](C)O)[C@@H](C)O (H-VDCFLC(Ethyl(2-stearoyloxy))RPTEKT-OH)	inactive
CC(C)C[C@H](NC(=O)[C@H](Cc1ccccc1)NC(=O)[C@H](CS)NC(=O)[C@H](CC(=O)O)NC(=O)[C@@H](N)C(C)C)C(=O)N[C@@H](CO)C(=O)N[C@@H](CCCNC(=N)N)C(=O)N1CCC[C@H]1C(=O)N[C@@H](CSCCOC(=O)c1ccc(C(C)(C)C)cc1)C(=O)N[C@@H](CCC(=O)O)C(=O)N[C@@H](CCCCN)C(=O)N[C@H](C(=O)O)[C@@H](C)O (H-VDCFLSRPC(CH2CH2OBz(4-tBu))EKT-OH)	inactive
CC(C)C[C@H](NC(=O)[C@H](Cc1ccccc1)NC(=O)[C@H](CS)NC(=O)[C@H](CC(=O)O)NC(=O)[C@@H](N)C(C)C)C(=O)N[C@@H](CO)C(=O)N[C@@H](CCCNC(=N)N)C(=O)N1CCC[C@H]1C(=O)N[C@@H](CSCCOC(=O)C(C)(C)C)C(=O)N[C@@H](CCC(=O)O)C(=O)N[C@@H](CCCCN)C(=O)N[C@H](C(=O)O)[C@@H](C)O (H-VDCFLSRPC(Ethyl(2-OPiv))EKT-OH)	inactive
CCCC(=O)OCCSC[C@H](NC(=O)[C@@H]1CCCN1C(=O)[C@H](CCCNC(=N)N)NC(=O)[C@H](CO)NC(=O)[C@H](CC(C)C)NC(=O)[C@H](Cc1ccccc1)NC(=O)[C@H](CS)NC(=O)[C@H](CC(=O)O)NC(=O)[C@@H](N)C(C)C)C(=O)N[C@@H](CCC(=O)O)C(=O)N[C@@H](CCCCN)C(=O)N[C@H](C(=O)O)[C@@H](C)O (H-VDCFLSRPC(Ethyl(2-butanoyloxy))EKT-OH)	inactive
CCCCCCCCCC(=O)OCCSC[C@H](NC(=O)[C@@H]1CCCN1C(=O)[C@H](CCCNC(=N)N)NC(=O)[C@H](CO)NC(=O)[C@H](CC(C)C)NC(=O)[C@H](Cc1ccccc1)NC(=O)[C@H](CS)NC(=O)[C@H](CC(=O)O)NC(=O)[C@@H](N)C(C)C)C(=O)N[C@@H](CCC(=O)O)C(=O)N[C@@H](CCCCN)C(=O)N[C@H](C(=O)O)[C@@H](C)O (H-VDCFLSRPC(Ethyl(2-decanoyloxy))EKT-OH)	inactive
CCCCCCCCCCCCCCCC(=O)OCCSC[C@H](NC(=O)[C@@H]1CCCN1C(=O)[C@H](CCCNC(=N)N)NC(=O)[C@H](CO)NC(=O)[C@H](CC(C)C)NC(=O)[C@H](Cc1ccccc1)NC(=O)[C@H](CS)NC(=O)[C@H](CC(=O)O)NC(=O)[C@@H](N)C(C)C)C(=O)N[C@@H](CCC(=O)O)C(=O)N[C@@H](CCCCN)C(=O)N[C@H](C(=O)O)[C@@H](C)O (H-VDCFLSRPC(Ethyl(2-palmitoyloxy))EKT-OH)	102%
CCCCCCCCCCCCCCCCCC(=O)OCCSC[C@H](NC(=O)[C@@H]1CCCN1C(=O)[C@H](CCCNC(=N)N)NC(=O)[C@H](CO)NC(=O)[C@H](CC(C)C)NC(=O)[C@H](Cc1ccccc1)NC(=O)[C@H](CS)NC(=O)[C@H](CC(=O)O)NC(=O)[C@@H](N)C(C)C)C(=O)N[C@@H](CCC(=O)O)C(=O)N[C@@H](CCCCN)C(=O)N[C@H](C(=O)O)[C@@H](C)O (H-VDCFLSRPC(Ethyl(2-stearoyloxy))EKT-OH)	102%
CC(C)C[C@H](NC(=O)[C@H](Cc1ccccc1)NC(=O)[C@H](CS)NC(=O)[C@H](CC(=O)O)NC(=O)[C@@H](N)C(C)C)C(=O)N[C@@H](CO)C(=O)N[C@@H](CCCNC(=N)N)C(=O)N1CCC[C@H]1C(=O)N[C@H](C(=O)N[C@@H](CSCCOC(=O)c1ccc(C(C)(C)C)cc1)C(=O)N[C@@H](CCCCN)C(=O)N[C@H](C(=O)O)[C@@H](C)O)[C@@H](C)O (H-VDCFLSRPTC(CH2CH2OBz(4-tBu))KT-OH)	inactive
CC(C)C[C@H](NC(=O)[C@H](Cc1ccccc1)NC(=O)[C@H](CS)NC(=O)[C@H](CC(=O)O)NC(=O)[C@@H](N)C(C)C)C(=O)N[C@@H](CO)C(=O)N[C@@H](CCCNC(=N)N)C(=O)N1CCC[C@H]1C(=O)N[C@H](C(=O)N[C@@H](CSCCOC(=O)C(C)(C)C)C(=O)N[C@@H](CCCCN)C(=O)N[C@H](C(=O)O)[C@@H](C)O)[C@@H](C)O (H-VDCFLSRPTC(Ethyl(2-OPiv))KT-OH)	inactive
CCCC(=O)OCCSC[C@H](NC(=O)[C@@H](NC(=O)[C@@H]1CCCN1C(=O)[C@H](CCCNC(=N)N)NC(=O)[C@H](CO)NC(=O)[C@H](CC(C)C)NC(=O)[C@H](Cc1ccccc1)NC(=O)[C@H](CS)NC(=O)[C@H](CC(=O)O)NC(=O)[C@@H](N)C(C)C)[C@@H](C)O)C(=O)N[C@@H](CCCCN)C(=O)N[C@H](C(=O)O)[C@@H](C)O (H-VDCFLSRPTC(Ethyl(2-butanoyloxy))KT-OH)	32%
CCCCCCCCCC(=O)OCCSC[C@H](NC(=O)[C@@H](NC(=O)[C@@H]1CCCN1C(=O)[C@H](CCCNC(=N)N)NC(=O)[C@H](CO)NC(=O)[C@H](CC(C)C)NC(=O)[C@H](Cc1ccccc1)NC(=O)[C@H](CS)NC(=O)[C@H](CC(=O)O)NC(=O)[C@@H](N)C(C)C)[C@@H](C)O)C(=O)N[C@@H](CCCCN)C(=O)N[C@H](C(=O)O)[C@@H](C)O (H-VDCFLSRPTC(Ethyl(2-decanoyloxy))KT-OH)	96%
CCCCCCCCCCCCCCCC(=O)OCCSC[C@H](NC(=O)[C@@H](NC(=O)[C@@H]1CCCN1C(=O)[C@H](CCCNC(=N)N)NC(=O)[C@H](CO)NC(=O)[C@H](CC(C)C)NC(=O)[C@H](Cc1ccccc1)NC(=O)[C@H](CS)NC(=O)[C@H](CC(=O)O)NC(=O)[C@@H](N)C(C)C)[C@@H](C)O)C(=O)N[C@@H](CCCCN)C(=O)N[C@H](C(=O)O)[C@@H](C)O (H-VDCFLSRPTC(Ethyl(2-palmitoyloxy))KT-OH)	114%
CCCCCCCCCCCCCCCCCC(=O)OCCSC[C@H](NC(=O)[C@@H](NC(=O)[C@@H]1CCCN1C(=O)[C@H](CCCNC(=N)N)NC(=O)[C@H](CO)NC(=O)[C@H](CC(C)C)NC(=O)[C@H](Cc1ccccc1)NC(=O)[C@H](CS)NC(=O)[C@H](CC(=O)O)NC(=O)[C@@H](N)C(C)C)[C@@H](C)O)C(=O)N[C@@H](CCCCN)C(=O)N[C@H](C(=O)O)[C@@H](C)O (H-VDCFLSRPTC(Ethyl(2-stearoyloxy))KT-OH)	83.7%
